From paper PMC6863147 (Clinical cancer research : an official journal of the …, 2019)
“And” between values parts separate entries of the source, which are not always exact repeats. Equal values may be shown once.

Columns and labels:
[1] = type: in vivo, human
recurrent glioblastoma = test: pharmacokinetic/pharmacodynamic-guided expansion cohort, clinical response; type: in vivo, human
p4EBP1 = test: longitudinal tissue analysis, p4EBP1 immunohistochemistry; type: in vivo, human; conditions: 3 patients
pS6 = test: longitudinal tissue analysis, pS6 immunohistochemistry; type: in vivo, human; conditions: 3 patients
In short: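 Samples were from expansion-cohort patients (600 mg daily, 21 days on/7 off) re-resected at recurrence. Enhancing tumor was collected. Archival, Phase 0 surgical and post-treatment FFPE tissue was immunostained on an automated platform (anti-pS6 1:100). The software nuclear function quantified % positive cells.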

[2] = tested on: apoptotic marker cleaved caspase-3; test: tumor pharmacodynamics, cleaved caspase-3 immunohistochemistry; type: in vivo, human; conditions: P = 0.19
In short: (§1)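 Patients took 900 mg/d oral for 5 days, with resection 2, 8 or 24 h after the last dose. Surgical FFPE tissue and matched archival tissue from the initial resection were stained together on an automated platform, with positive and no-primary controls. Antibodies: pRB 1:400, pFOXM1 1:200, MIB-1 1:100, cleaved caspase-3 1:300. Nuclear % positive cells were compared by paired t-test on log values (two-sided 5%), also after normalising to the untreated historical-control median, overall and per arm.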

CDK4/6 = conditions: read-out: in vitro IC50 for inhibition of CDK4/6 kinase activity; cited from earlier work
[3] = plasma pharmacokinetics in recurrent glioblastoma patients; type: in vivo, human
In short: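 Patients took 900 mg oral daily. Blood was drawn before dosing and 0.5, 1, 2, 4, 6, 8 and 24 h after the fourth dose. Plasma was held at −80 °C. Totals were measured by validated LC-MS/MS, and unbound levels as total × fraction unbound (equilibrium dialysis). Noncompartmental analysis gave Cmax, Tmax, AUCτ and CL/F (dose/AUCτ), summarised as mean, median, range and coefficient of variation.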

[4] = safety and tolerability in glioblastoma patients; conditions: human, in vivo
[5] = tested on: phosphorylation of RB (pRB); test: tumor pharmacodynamics, pRB immunohistochemistry; type: in vivo, human
In short: as §1

[6] = tested on: phosphorylation of FOXM1 (pFOXM1); test: tumor pharmacodynamics, pFOXM1 immunohistochemistry; type: in vivo, human; conditions: P = 0.142, primarily at 8-hour postdose
In short: as §1

[7] = tested on: proliferative marker MIB-1; test: tumor pharmacodynamics, MIB-1 immunohistochemistry; type: in vivo, human; conditions: vs archival tissue, P = 0.039
In short: as §1

[8] = tested on: recurrent RB-positive glioblastoma; conditions: 22 patients; cited from earlier work
[9] = 2 to 24 hours after fifth 900 mg dose
[10] = human, non-enhancing tumor region, oral, 900 mg

## CN(C)C(=O)c1cc2cnc(Nc3ccc(N4CCNCC4)cn3)nc2n1C1CCCC1 [ribociclib, Ribociclib]
[1]; [9]
  mean unbound concentration in enhancing tumor region: 2.152 µmol/kg and 2.152 ± 1.559 µmol/kg
  mean unbound concentration in non-enhancing tumor region: 0.560 µmol/kg and 0.560 ± 0.364 µmol/kg
[1]; [10]
  concentration at 2 h: 510 nM
  concentration at 8 h: 600 nM
  concentration at 24 h: 350 nM
Recurrent glioblastoma; 6 of 8 patients with histologically evident recurrence
  Phase 0 responders based on pharmacokinetic and pharmacodynamic results: 75%
Recurrent glioblastoma; expansion cohort, 6 patients
  PFS6: 16.7%
  median OS: 7.8 months
Recurrent glioblastoma; expansion cohort, 6 patients, 600 mg daily 21 days on/7 days off
  median PFS: 9.7 weeks
Recurrent glioblastoma; recurrent glioblastoma
  clinical efficacy of monotherapy: limited clinical efficacy
p4EBP1; matched Phase 0 samples
  p4EBP1 positive cells: 2.8%
p4EBP1; post-treatment specimens
  p4EBP1 positive cells: 31.2%
pS6; matched Phase 0 samples
  pS6 positive cells: 21.3%
pS6; post-treatment specimens
  pS6 positive cells: 36.7%
[2]
  cleaved caspase-3 change after Phase 0 exposure: trended towards a concomitant increase
CDK4/6
  IC50: 40 nM
[3]; human, plasma, po, 900 mg
  half-life: 13.5 h
[3]; inter-individual, among 12 patients
  coefficient variation in drug exposure (Cmax, Ctrough, AUC0-24h): about 50%
[3]; steady-state, 900 mg daily
  fluctuation of unbound plasma concentration, trough to peak: 3.4 fold
  unbound plasma concentration, mean peak level: 440 nM
  unbound plasma concentration, mean trough level: 130 nM
[4]
  maximum tolerated dose: 900 mg daily
[5]; 9 of 12 Phase 0 patients, vs matched archival tissue
  patients with > 20% decrease in pRB levels: 75%
[5]; 12 treated patients, 900 mg/d for 5 days
  average decrease in pRB levels: 50%
[5]; Phase 0 operation specimens, 3 re-resected patients
  pRB positive cells: 7.4%
[5]; post-treatment (recurrence after monotherapy), 3 patients
  pRB positive cells: 19.96%
[6]
  pFOXM1 levels after normalization with historical control samples: downward trend
[7]
  MIB-1 change after Phase 0 exposure: significantly reduced

## CC(=O)c1c(C)c2cnc(Nc3ccc(N4CCNCC4)cn3)nc2n(C2CCCC2)c1=O [Palbociclib]
[8]
  clinical efficacy in terms of prolonging PFS: limited clinical efficacy
